We go through 22 molecules from ChEMBL document CHEMBL1127590 (J Med Chem, 1994).

Data set [1] in a line: In vitro inhibitory activity against human adrenal 3-beta hydroxy-delta 5-teroid isomerase. In short, it runs like this: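 Microsomes were prepared from human adrenal tissue by homogenization and differential centrifugation. Inhibitor in 50% DMSO was preincubated 10 min at 37 °C in 100 mM potassium phosphate pH 7.5 with 1 mM NAD+. The reaction was started with 100 nM [3H]DHEA and quenched in ethanol after 15 min. DHEA-to-androstenedione conversion was measured by radio-HPLC.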

In data set [2] the test system is Rattus norvegicus. The data set can be described thus: In vivo inhibition of T stimulated prostate growth in rats was reported after oral administration at a dose 10 mg/kg/day. The data set is classed as functional, Prostate gland. In short, it runs like this: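 Rats were castrated, and 7 days later dosed orally once daily for 7 days at 10 mg/kg/day in 1 part cremophor:2 parts saline:0.5% Tween 80 (8 rats/group). Testosterone (40 μg/kg sc in corn oil) was given 4 h after each dose. Ventral prostates were weighed on day 8. Weight reduction was expressed as a percent of the finasteride reduction versus T-treated vehicle controls.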

Data set [3] has as its target T1, 3-oxo-5-alpha-steroid 4-dehydrogenase 2 (Homo sapiens, UniProt P31213).
T1 sequence (P31213 whole entry): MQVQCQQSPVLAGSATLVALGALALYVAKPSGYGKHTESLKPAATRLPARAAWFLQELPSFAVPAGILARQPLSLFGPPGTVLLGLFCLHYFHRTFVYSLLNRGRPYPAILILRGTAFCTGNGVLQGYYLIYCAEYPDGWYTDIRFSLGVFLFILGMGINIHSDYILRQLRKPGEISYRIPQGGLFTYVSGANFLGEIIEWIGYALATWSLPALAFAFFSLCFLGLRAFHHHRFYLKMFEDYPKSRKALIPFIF
The data set can be described thus: In vitro inhibitory activity against human type 2 5-alpha reductase.

The target of data set [4] is T2, 3-oxo-5-alpha-steroid 4-dehydrogenase 1 (Homo sapiens, UniProt P18405).
T2 sequence (P18405 whole entry): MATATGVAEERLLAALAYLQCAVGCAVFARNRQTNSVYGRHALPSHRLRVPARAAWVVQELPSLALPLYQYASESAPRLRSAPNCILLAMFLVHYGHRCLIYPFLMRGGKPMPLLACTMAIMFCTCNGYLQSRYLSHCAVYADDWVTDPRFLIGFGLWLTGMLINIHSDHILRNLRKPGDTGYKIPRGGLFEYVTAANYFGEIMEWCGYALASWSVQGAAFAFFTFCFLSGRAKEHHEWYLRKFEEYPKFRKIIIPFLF
The data set can be described thus: In vitro inhibitory activity against human type 1 5-alpha reductase. An outline of the steps: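 Used microsomes from baculovirus-infected SF-9 cells expressing recombinant human type 1 5AR, at final enzyme 0.05–5 nM. Buffer at pH 7 and 37 °C contained an NADPH-regenerating system. Inhibitor was preincubated 10 min before adding 100 nM [3H]testosterone.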

Data set [5] can be described thus: Bioavailability in dog (male Beagle) i.v. administration. As to conditions: in vivo, po, in the assay text read “oral administration” for “[…]”. The data set is classed as ADME, organism-based, Canis lupus familiaris. An outline of the steps: (§1)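 Male beagles received iv doses of 5 or 10 mg/kg from 5 mg/mL solutions in aqueous 40% (w/v) Molecusol, and some also received oral doses. Heparinized blood was sampled from 0 min to 24 h and assayed by HPLC (UV 304 nm, or thermospray MS). AUC∞ was calculated by the trapezoidal rule.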

Data set [6] in a line: Half-life after intravenous administration of 10 mg/kg/day dose in male beagles. Type of data set: ADME, organism-based, Canis lupus familiaris. Set-up: route intravenous. As to conditions: beagle, dog, in vivo. An outline of the steps: as §1
Data set [7] in a line: Half-life after intravenous administration of 5 mg/kg/day dose in male beagles. Type of data set: ADME, organism-based, Canis lupus familiaris. More on the design: route intravenous. As to conditions: beagle, dog, in vivo. In short, it runs like this:
as §1

For data set [8], the system named is Rattus norvegicus. The data set can be described thus: In vivo inhibition of T stimulated prostate growth in rats was reported after oral administration at a dose 10 mg/kg/day.

pIC50, pKi: −log10 of the molar value.

A word on the pKi: it is −log10 of the Ki, conventionally taken in molar units. Read a low pKi as a high Ki. As usually defined, the pIC50 is the negative decadic logarithm of the IC50, by convention in mol/L. Lower therefore signals a large IC50. Regarding `CC1=C2NCC3C(CC[C@@]4(C)C3CC[C@@H]4C(=O)NC(c3ccccc3)c3ccccc3)[C@@]2(C)CCC1=O` (stereo partly specified), the pKi is 7.74 in data set [1] and 8.44 in data set [4]. The molecule further showed a Reduction in the data set with Rattus norvegicus [2] of 38%. In data set [3], this molecule gave a pIC50 of over 10.00.
For the molecule `C[C@]12C=CC(=O)C=C1NCC1C2CC[C@@]2(C)C1CC[C@@H]2C(=O)NC(c1ccccc1)c1ccccc1` (stereo partly specified), the negative logarithm of the Ki (pKi) is 6.00 in data set [1] and 7.32 in data set [4]. The Reduction in the data set with Rattus norvegicus [2] came out at 0%. This molecule also gave a pIC50 in data set [3] of over 10.00.
The bioavailability is dose-corrected exposure relative to a reference, in per cent. A low value points to little systemic uptake. The term half-life denotes how long it takes for the measured level to halve. Turning to `CC(C)(C)NC(=O)[C@H]1CC[C@H]2[C@@H]3CC[C@H]4NC(=O)C=C[C@]4(C)[C@H]3CC[C@]12C` [FINASTERIDE], the pKi in data set [1] was 4.96. The same molecule displayed a bioavailability in data set [5] of 69%. Also, the half-life in data set [6] was 252 min. The molecule further gave a Reduction in the data set on Rattus norvegicus [2] of 100%.
Consider `CN1CC2C(CC[C@@]3(C)C2CC[C@@H]3C(=O)NC(C)(C)C)[C@@]2(C)CCC(=O)C=C12` (stereo partly specified), for which the pKi is 8.18 in data set [1] and 7.06 in data set [4]. This molecule also returned a bioavailability in data set [5] of 80%. In data set [6], the half-life is 84 min. This molecule also had a Reduction in the data set on Rattus norvegicus [2] of 54%.
In the case of `CCN(CC)C(=O)[C@H]1CCC2C3CN(C)C4=CC(=O)CC[C@]4(C)C3CC[C@@]21C` (stereo partly specified), the pKi in data set [1] was 8.44; in data set [4], 6.74. In addition, the Reduction with Rattus norvegicus [2] stood at 52%. The same molecule showed a pIC50 in data set [3] of 8.64.
As to `CC1=C2NCC3C(CC[C@@]4(C)C3CC[C@@H]4C(=O)NC34CC5CC(CC(C5)C3)C4)[C@@]2(C)CCC1=O` (stereo partly specified), the pKi in data set [1] is 8.05; in data set [4] it was 8.96. The molecule further had a Reduction with Rattus norvegicus [2] of 24%. In data set [3], this molecule had a pIC50 of over 10.00.
As for `CN1CC2C(CC[C@@]3(C)C2CC[C@@H]3C(=O)NC23CC4CC(CC(C4)C2)C3)[C@@]2(C)CCC(=O)C=C12` (stereo partly specified), the pKi in data set [1] is 8.57; in data set [4], 8.07. Further, the Reduction in the data set with Rattus norvegicus [2] came out at 12%. For the same molecule, the pIC50 in data set [3] is over 10.00.
In the same order, the values of `C[C@]12C=CC(=O)C=C1NCC1C2CC[C@@]2(C)C1CC[C@@H]2C(=O)NC12CC3CC(CC(C3)C1)C2` (stereo partly specified) are 6.00, 7.13, 14% and over 10.00.
On to `C[C@]12CCC(=O)C=C1NCC1C2CC[C@@]2(C)C1CC[C@@H]2C(=O)NC(c1ccc(F)cc1)c1ccc(F)cc1` (stereo partly specified), for which the pKi in data set [1] is 6.49. The molecule also showed a half-life in data set [7] of 312 min. For the same molecule, the Reduction in the data set with Rattus norvegicus [8] was found to be 90%.
`C[C@]12CCC(=O)C=C1NCC1C2CC[C@@]2(C)C1CC[C@@H]2C(=O)NC(c1ccccc1)c1ccccc1` (stereo partly specified) gave a pKi in data set [1] of 6.82. Moreover, the bioavailability in data set [5] was determined as 79%. Moreover, the half-life in data set [7] is 288 min. This molecule also showed a pIC50 in data set [3] of over 10.00. In addition, the Reduction in the data set with Rattus norvegicus [8] was 95%.
Regarding `CC(C)CC(=O)[C@H]1CCC2C3CN(C)C4=CC(=O)CC[C@]4(C)C3CC[C@@]21C` (stereo partly specified), the pKi in data set [1] is 8.96; in data set [4], 8.51. This molecule also had a half-life in data set [7] of 132 min. In the data set with Rattus norvegicus [8], this molecule yielded a Reduction of 5%.
In turn, `C[C@]12CCC(=O)C=C1NCC1C2CC[C@@]2(C)C1CC[C@@H]2C(=O)NC(c1ccc(Cl)cc1)c1ccc(Cl)cc1` (stereo partly specified) showed a pKi in data set [1] of 6.29. In data set [7], this molecule showed a half-life of 720 min. The same molecule registered a Reduction in the data set with Rattus norvegicus [8] of 74%.
As for `CN1CC2C(CC[C@@]3(C)C2CC[C@@H]3C(=O)NC(c2ccccc2)c2ccccc2)[C@@]2(C)CCC(=O)C=C12` (stereo partly specified), the negative logarithm of the Ki (pKi) in data set [1] is 7.96; in data set [4], 8.19. The molecule further showed a Reduction with Rattus norvegicus [2] of 13%. For the same molecule, in data set [3], the pIC50 was 9.70.
Take `CCN(CC)C(=O)[C@H]1CCC2C3CNC4=C(C)C(=O)CC[C@]4(C)C3CC[C@@]21C` (stereo partly specified): the pKi in data set [1] was 7.74; in data set [4], 7.40. For the same molecule, the Reduction in the data set with Rattus norvegicus [2] came out at 0%.
Turning to `C[C@]12CCC(=O)C=C1NCC1C2CC[C@@]2(C)C1CC[C@@H]2C(=O)NC12CC3CC(CC(C3)C1)C2` (stereo partly specified), the pKi is 7.11 in data set [1] and 7.96 in data set [4]. This molecule gave a half-life in data set [6] of 108 min. For the same molecule, the Reduction in the data set on Rattus norvegicus [2] was 38%.
Consider `CC1=C2NCC3C(CC[C@@]4(C)C3CC[C@@H]4C(=O)NC(C)(C)C)[C@@]2(C)CCC1=O` (stereo partly specified), for which the pKi in data set [1] was 8.04; in data set [4], 7.92. In the data set on Rattus norvegicus [2], this molecule returned a Reduction of 0%. The same molecule showed a pIC50 in data set [3] of 8.85.
Regarding `CCN(CC)C(=O)[C@H]1CCC2C3CNC4=C(CN(C)C)C(=O)CC[C@]4(C)C3CC[C@@]21C` (stereo partly specified), the results for the pKi in data set [1] and in data set [4] were 5.92 and 5.00, respectively. Besides, the pIC50 in data set [3] was 6.77.
In the same order, the values of `C[C@]12CCC(=O)C(Br)=C1NCC1C2CC[C@@]2(C)C1CC[C@@H]2C(=O)NC12CC3CC(CC(C3)C1)C2` (stereo partly specified) are 7.89, 8.35 and over 10.00.
Take `CCC1=C2NCC3C(CC[C@@]4(C)C3CC[C@@H]4C(=O)N(CC)CC)[C@@]2(C)CCC1=O` (stereo partly specified): the pKi in data set [1] is 7.33; in data set [4], 5.39. The molecule further had a pIC50 in data set [3] of 6.74.
In the same order, the values of `CCN(CC)C(=O)[C@H]1CCC2C3CN(C(C)C)C4=CC(=O)CC[C@]4(C)C3CC[C@@]21C` (stereo partly specified) are 5.96, 5.47 and 8.31.
In the same order, the values of `CC(C)(C)NC(=O)[C@H]1CCC2C3CNC4=CC(=O)C=C[C@]4(C)C3CC[C@@]21C` (stereo partly specified) are 5.66, 5.62 and 8.74.
For the molecule `CCN(CC)C(=O)[C@H]1CCC2C3CN(CC(=O)O)C4=CC(=O)CC[C@]4(C)C3CC[C@@]21C` (stereo partly specified), the results for the pKi in data set [1] and in data set [4] were 6.74 and 5.00, respectively. The molecule further had a pIC50 in data set [3] of 5.82.
